Holding throughout (format): functional
The test system of assay [1] is Rattus norvegicus. In words: Increase of HDL level in cholesterol-fed male rats by ultracentrifugation method at 82 mg/kg/day relative to control. In outline: (§1)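 Compound given in the diet, ad libitum, to groups of six male Sprague–Dawley rats on a cholesterol diet for 8 days. Serum lipoproteins were separated by classical ultracentrifugation, and HDL cholesterol was quantitated by an enzymatic colorimetric method. Results are reported as % change relative to untreated controls, with significance at p < 0.05 versus controls.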

The subject of assay [2] is Rattus norvegicus. In words: Increase of HDL level in cholesterol-fed male rats by FPLC method at 82 mg/kg/day relative to control. In outline: (§2)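 Groups of six male Sprague–Dawley rats on a cholesterol diet received drug in the diet, ad libitum, for 8 days. Serum lipoproteins separated by FPLC, adapted for robotic automation, and cholesterol quantitated enzymatically by colorimetry. HDL given as % change versus untreated controls, with significance set at p < 0.05.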

For assay [3], the system named is Rattus norvegicus. Kind of assay: Weight gain in cholesterol-fed male rats at 82 mg/kg/day relative to control. In outline: (§3)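 Groups of six male Sprague–Dawley rats on a cholesterol diet received the compound in the diet, ad libitum, over 8 days. Body weight gain is reported as % change relative to untreated controls.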
Assay [4] concerns Rattus norvegicus. In words: Triglyceride level in cholesterol-fed male rats at 82 mg/kg/day relative to control. In outline: (§4)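 Male Sprague–Dawley rats on a cholesterol diet, in groups of six, received the compound in the diet ad libitum for 8 days. Serum triglycerides are expressed as % change relative to untreated controls, with significance at p < 0.05 versus controls.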

The test system of assay [5] is Rattus norvegicus. Kind of assay: Increase of total cholesterol level in cholesterol-fed male rats at 82 mg/kg/day relative to control. In outline:
(§5)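 Dietary (ad libitum) dosing of groups of six male Sprague–Dawley rats on a cholesterol diet for 8 days. Serum total cholesterol was quantitated enzymatically by a colorimetric method and expressed as % change relative to untreated controls, with significance at p < 0.05.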

Assay [6] has as its system Rattus norvegicus. In words: Increase of Apolipoprotein A-I level in cholesterol-fed male rats at 82 mg/kg/day relative to control. Summed up:
(§6)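 Drug mixed into diet, fed ad libitum for 8 days to groups of six male Sprague–Dawley rats on a cholesterol diet. Serum Apo A-I measured by SDS–polyacrylamide gel electrophoresis or by rat competition ELISA. Reported as % change versus untreated controls, with significance set at p < 0.05.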

For assay [7], the system named is Rattus norvegicus. Kind of assay: Weight gain in cholesterol-fed male rats at 88 mg/kg/day relative to control. Summed up: as §3
The subject of assay [8] is Rattus norvegicus. In words: Increase of HDL level in cholesterol-fed male rats by FPLC method at 88 mg/kg/day relative to control. In outline:
as §2

Assay [9] relates to Rattus norvegicus. In words: Increase of HDL level in cholesterol-fed male rats by ultracentrifugation method at 88 mg/kg/day relative to control. In outline: as §1
The species named for assay [10] is Rattus norvegicus. In words: Increase in liver enzyme Aspartate aminotransferase. More on the design: concentration or dose not given beside the values.
Assay [11] has as its system Rattus norvegicus. Kind of assay: Increase of total cholesterol level in cholesterol-fed male rats at 88 mg/kg/day relative to control. In outline:
as §5

The subject of assay [12] is Rattus norvegicus. Kind of assay: Triglyceride level in cholesterol-fed male rats at 88 mg/kg/day relative to control. In outline:
as §4

The species entered for assay [13] is Rattus norvegicus. Kind of assay: Increase in liver enzyme Alanine aminotransferase.
In assay [14] the test system is Rattus norvegicus. Kind of assay: Increase of Apolipoprotein A-I level in cholesterol-fed male rats at 88 mg/kg/day relative to control. In outline:
as §6

The subject of assay [15] is Rattus norvegicus. In words: Weight gain in cholesterol-fed male rats at 71 mg/kg/day relative to control. In outline:
as §3

In assay [16] the test system is Rattus norvegicus. Kind of assay: Increase of HDL level in cholesterol-fed male rats by ultracentrifugation method at 71 mg/kg/day relative to control. In outline: (§7)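 Cholesterol-fed male Sprague–Dawley rats, six per group, given drug in the diet ad libitum for 8 days. Serum lipoproteins separated by classical ultracentrifugation and HDL cholesterol measured by an enzymatic colorimetric method. Expressed as % change versus untreated controls, with significance set at p < 0.05.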

Assay [17] concerns Rattus norvegicus. Kind of assay: Increase of total cholesterol level in cholesterol-fed male rats at 71 mg/kg/day relative to control. Summed up: as §5
Assay [18] has as its system Rattus norvegicus. In words: Increase of HDL level in cholesterol-fed male rats by FPLC method at 71 mg/kg/day relative to control. In outline:
as §2

Assay [19] deals with Rattus norvegicus. Kind of assay: Triglyceride level in cholesterol-fed male rats at 71 mg/kg/day relative to control. Summed up:
as §4

In assay [20] the test system is Rattus norvegicus. Kind of assay: Triglyceride level in cholesterol-fed male rats at 81 mg/kg/day relative to control. In outline:
as §4

Assay [21] concerns Rattus norvegicus. In words: Weight gain in cholesterol-fed male rats at 81 mg/kg/day relative to control. Summed up: as §3
In assay [22] the test system is Rattus norvegicus. In words: Increase of HDL level in cholesterol-fed male rats by FPLC method at 81 mg/kg/day relative to control. Summed up:
as §2

Assay [23] concerns Rattus norvegicus. Kind of assay: Increase of total cholesterol level in cholesterol-fed male rats at 81 mg/kg/day relative to control. Summed up: as §5
Assay [24] deals with Rattus norvegicus. In words: Increase of Apolipoprotein A-I level in cholesterol-fed male rats at 81 mg/kg/day relative to control. In outline:
as §6

The test system of assay [25] is Rattus norvegicus. Kind of assay: Increase of HDL level in cholesterol-fed male rats by ultracentrifugation method at 81 mg/kg/day relative to control. In outline:
as §1

Assay [26] concerns Rattus norvegicus. In words: Increase of HDL level in cholesterol-fed male rats by ultracentrifugation method at 70 mg/kg/day relative to control. Summed up:
as §7

The test system of assay [27] is Rattus norvegicus. Kind of assay: Triglyceride level in cholesterol-fed male rats at 70 mg/kg/day relative to control. In outline:
as §4

Assay [28] deals with Rattus norvegicus. In words: Increase of total cholesterol level in cholesterol-fed male rats at 70 mg/kg/day relative to control. In outline: as §5
For assay [29], the system named is Rattus norvegicus. In words: Weight gain in cholesterol-fed male rats at 70 mg/kg/day relative to control. Summed up: as §3
Assay [30] deals with Rattus norvegicus. Kind of assay: Increase of HDL level in cholesterol-fed male rats by FPLC method at 70 mg/kg/day relative to control. In outline:
as §2

The test system of assay [31] is Rattus norvegicus. Kind of assay: Increase of Apolipoprotein A-I level in cholesterol-fed male rats at 70 mg/kg/day relative to control. In outline:
as §6

Assay [32] deals with Rattus norvegicus. Kind of assay: Increase of HDL level in cholesterol-fed male rats by ultracentrifugation method at 57 mg/kg/day relative to control. In outline:
as §7

Assay [33] concerns Rattus norvegicus. In words: Increase of total cholesterol level in cholesterol-fed male rats at 57 mg/kg/day relative to control. In outline:
as §5

In assay [34] the test system is Rattus norvegicus. In words: Increase of HDL level in cholesterol-fed male rats by FPLC method at 57 mg/kg/day relative to control. In outline:
as §2

For assay [35], the system named is Rattus norvegicus. In words: Weight gain in cholesterol-fed male rats at 57 mg/kg/day relative to control. In outline:
as §3

In assay [36] the test system is Rattus norvegicus. Kind of assay: Triglyceride level in cholesterol-fed male rats at 57 mg/kg/day relative to control. Summed up: as §4
Assay [37] concerns Rattus norvegicus. Kind of assay: Increase of Apolipoprotein A-I level in cholesterol-fed male rats at 57 mg/kg/day relative to control. In outline:
as §6

Assay [38] relates to Rattus norvegicus. Kind of assay: Triglyceride level in cholesterol-fed male rats at 78 mg/kg/day relative to control. Summed up: as §4
The subject of assay [39] is Rattus norvegicus. In words: Increase of total cholesterol level in cholesterol-fed male rats at 78 mg/kg/day relative to control. In outline: as §5
Assay [40] relates to Rattus norvegicus. In words: Increase of Apolipoprotein A-I level in cholesterol-fed male rats at 78 mg/kg/day relative to control. In outline:
as §6

Assay [41] is filed under the species Rattus norvegicus. In words: Increase in liver enzyme Alkaline phosphatase. More on the design: concentration or dose not given beside the values.
For assay [42], the system named is Rattus norvegicus. In words: Increase of HDL level in cholesterol-fed male rats by FPLC method at 78 mg/kg/day relative to control. In outline:
as §2

In assay [43] the test system is Rattus norvegicus. In words: Weight gain in cholesterol-fed male rats at 78 mg/kg/day relative to control. Summed up:
as §3

The subject of assay [44] is Rattus norvegicus. Kind of assay: Increase of HDL level in cholesterol-fed male rats by ultracentrifugation method at 78 mg/kg/day relative to control. In outline: as §1
The test system of assay [45] is Rattus norvegicus. In words: Increase of HDL level in cholesterol-fed male rats by FPLC method at 73 mg/kg/day relative to control. In outline: as §2
In assay [46] the test system is Rattus norvegicus. In words: Increase of total cholesterol level in cholesterol-fed male rats at 73 mg/kg/day relative to control. In outline:
as §5

Assay [47] concerns Rattus norvegicus. In words: Increase of HDL level in cholesterol-fed male rats by ultracentrifugation method at 73 mg/kg/day relative to control. Summed up:
as §1

In assay [48] the test system is Rattus norvegicus. In words: Increase of Apolipoprotein A-I level in cholesterol-fed male rats at 73 mg/kg/day relative to control. Summed up: as §6
Assay [49] relates to Rattus norvegicus. In words: Weight gain in cholesterol-fed male rats at 73 mg/kg/day relative to control. Summed up:
as §3

Assay [50] relates to Rattus norvegicus. Kind of assay: Triglyceride level in cholesterol-fed male rats at 73 mg/kg/day relative to control. Summed up:
as §4

Drawing on ChEMBL document CHEMBL1148541, “Biological evaluation of 1-alkyl-3-phenylthioureas as orally active HDL-elevating agents” (Bioorg Med Chem Lett, 2006), this text covers Activity for eight compounds.

Regarding `Cc1ccc(Cl)cc1N/C(S)=N/C(C)C(C)(C)C` (configuration not stated), the Activity in the assay on Rattus norvegicus [1] is listed as 93%; with Rattus norvegicus [2], 109%; with Rattus norvegicus [3], -24%; in the assay on Rattus norvegicus [4], -35%; in the assay with Rattus norvegicus [5] it was 15%; in the assay on Rattus norvegicus [6] it was 34%.

Turning to `Cc1ccc(Cl)cc1/N=C(\S)NCC(C)(C)C`, the Activity with Rattus norvegicus [7] was 7%; in the assay on Rattus norvegicus [8] it was 196%; in the assay with Rattus norvegicus [9] it was 122%; in the assay filed under Rattus norvegicus [10] it was 49%; in the assay with Rattus norvegicus [11], 3%; with Rattus norvegicus [12], -66%. Besides, the Activity in the assay listed under Rattus norvegicus [13] is given as 111%; with Rattus norvegicus [14], 89%.

Take `CCC/N=C(\S)Nc1cc(C)ccc1OC`: the Activity in the assay with Rattus norvegicus [15] was -16%; in the assay on Rattus norvegicus [16] it was 84%; in the assay on Rattus norvegicus [17] it was 71%; in the assay with Rattus norvegicus [18], 63%; with Rattus norvegicus [19] it was -38%.

With `CCC(C)(C)/N=C(\S)Nc1cc(Cl)ccc1C`, the Activity in the assay with Rattus norvegicus [20] is -14%; with Rattus norvegicus [21], 15%; in the assay with Rattus norvegicus [22], 39%; with Rattus norvegicus [23], -10%; in the assay with Rattus norvegicus [24], 64%; in the assay on Rattus norvegicus [25], 55%.

For the compound `CCC/N=C(\S)Nc1cc(Cl)ccc1CC`, the Activity with Rattus norvegicus [26] is on record as 101%; with Rattus norvegicus [27], -61%; with Rattus norvegicus [28] it was 28%; in the assay on Rattus norvegicus [29], -33%; in the assay on Rattus norvegicus [30], 369%; with Rattus norvegicus [31], 43%.

As for `CCC/N=C(\S)Nc1cc(F)ccc1C`, the Activity in the assay with Rattus norvegicus [32] is given as 152%; in the assay with Rattus norvegicus [33] it was 54%; in the assay on Rattus norvegicus [34], 312%; with Rattus norvegicus [35], -77%; in the assay with Rattus norvegicus [36], -58%; in the assay with Rattus norvegicus [37] it was 18%.

With `CCC/N=C(\S)Nc1cc(Cl)ccc1OC`, the Activity with Rattus norvegicus [38] was -43%; with Rattus norvegicus [39] it was 49%; with Rattus norvegicus [40], 58%; in the assay listed under Rattus norvegicus [41], 44%; in the assay with Rattus norvegicus [42] it was 97%; with Rattus norvegicus [43], -6%. Also, the Activity in the assay with Rattus norvegicus [44] is reported as 99%.

As to `CC/N=C(\S)Nc1cc(Cl)ccc1C`, the Activity in the assay with Rattus norvegicus [45] was 215%; in the assay with Rattus norvegicus [46], 32%; in the assay with Rattus norvegicus [47], 110%; in the assay on Rattus norvegicus [48], 27%; in the assay filed under Rattus norvegicus [10] it was 162%; with Rattus norvegicus [49], -107%. In addition, the Activity in the assay filed under Rattus norvegicus [13] is recorded as 81%; in the assay on Rattus norvegicus [50], -64%.
